# Experimental data as given in ChEMBL document CHEMBL1121836, “Effect of structural change on acute toxicity and antiinflammatory activity in a series of imidazothiazoles and thiazolobenzimidazoles” (J Med Chem, 1981).
# Several values for one entry are separate records, joined by “and”; a condition that tells them apart may be missing. Equal values may be shown once.
# Columns and labels:
# [1] = test system: Mus musculus; assay: Compound was evaluated for the percent reduction of carrageenan induced edema in mice at dose of 10 mg/kg; format: functional
# [2] = test system: Mus musculus; assay: Compound was evaluated for the percent reduction of carrageenan induced edema in mice at dose of 100 mg/kg; format: functional
# [3] = test system: Mus musculus; assay: Compound was evaluated for the percent reduction of carrageenan induced edema in mice at dose of 30 mg/kg; format: functional
# [4] = test system: Mus musculus; assay: Compound was evaluated for the percent reduction of carrageenan induced edema in mice at dose of 200 mg/kg; format: functional
# [5] = (§1) Compound was evaluated for the toxicity in mice; format: organism-based; conditions: mouse, in vivo
# [6] = test system: Mus musculus; assay: Compound was evaluated for the percent reduction of carrageenan induced edema in mice at dose of 40 mg/kg; format: functional
# [7] = test system: Mus musculus; assay: Compound was evaluated for the percent reduction of carrageenan induced edema in mice at dose of 1 mg/kg; format: functional
# [8] = test system: Mus musculus; assay: Compound was evaluated for the percent reduction of carrageenan induced edema in mice at dose of 50 mg/kg; format: functional
# [9] = test system: Mus musculus; assay: Compound was evaluated for the percent reduction of carrageenan induced edema in mice at dose of 25 mg/kg; format: functional
# [10] = test system: Rattus norvegicus; assay: Compound was evaluated in the developed adjuvant arthritis assay at a dose of 10 mg/kg for the percent reduction of carrageenan induced edema (LHF) on 21st day; format: functional
# Outline: (§2)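 Rats received 0.1 mL heat-killed Mycobacterium tuberculosis suspension (3.5 mg/mL) into the left hind footpad on day 1. On day 20, animals with developed arthritis (all four paws swollen, tail and ears involved) were used. Oral gavage in 0.25% methylcellulose (0.005 mL/g) on days 20 and 22. Hind paw volumes were recorded daily on days 20–23. Mean group volume is expressed as percent change from day 20.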
# [11] = test system: Rattus norvegicus; assay: Compound was evaluated in the developed adjuvant arthritis assay at a dose of 10 mg/kg for the percent reduction of carrageenan induced edema (LHF) on 22nd day; format: functional; outline: as §2
# [12] = test system: Rattus norvegicus; assay: Compound was evaluated in the developed adjuvant arthritis assay at a dose of 30 mg/kg for the percent reduction of carrageenan induced edema (LHF) on 22nd day; format: functional; outline: as §2
# [13] = test system: Rattus norvegicus; assay: Compound was evaluated in the developed adjuvant arthritis assay at a dose of 3 mg/kg for the percent reduction of carrageenan induced edema (LHF) on 22nd day; format: functional; outline: as §2
# [14] = test system: Rattus norvegicus; assay: Compound was evaluated in the developed adjuvant arthritis assay at a dose of 30 mg/kg for the percent reduction of carrageenan induced edema (LHF) on 21st day; format: functional; outline: as §2
# [15] = species: Mus musculus; assay: as §1; format: organism-based; conditions: in vivo
# [16] = test system: Rattus norvegicus; assay: Compound was evaluated in the developed adjuvant arthritis assay at a dose of 30 mg/kg for the percent reduction of carrageenan induced edema (LHF) on 23rd day; format: functional; outline: as §2
# [17] = test system: Rattus norvegicus; assay: Compound was evaluated in the developed adjuvant arthritis assay at a dose of 10 mg/kg for the percent reduction of carrageenan induced edema (LHF) on 23rd day; format: functional; outline: as §2
# [18] = test system: Rattus norvegicus; assay: Compound was evaluated in the developed adjuvant arthritis assay at a dose of 3 mg/kg for the percent reduction of carrageenan induced edema (LHF) on 21st day; format: functional; outline: as §2
# [19] = test system: Rattus norvegicus; assay: Compound was evaluated in the developed adjuvant arthritis assay at a dose of 3 mg/kg for the percent reduction of carrageenan induced edema (LHF) on 23rd day; format: functional; outline: as §2
# [20] = species: Mus musculus; assay: Dose giving one-half of average maximal [40%] response in phenylquinone writhing assay; format: functional
# [21] = species: Mus musculus; assay: Dose giving one-half of average maximal [40%] response in carrageenan assay; format: functional
# [22] = test system: Mus musculus; assay: Percent analgesia in phenylquinone writhing assay at 300 mg/kg; format: functional
# Outline: (§3)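 Groups of 10 male mice were dosed orally with compound dissolved or suspended in 0.25% methylcellulose (0.25 mL per mouse). After the designated interval they were challenged ip with 0.25 mL of 0.02% phenylquinone in aqueous ethanol (95:5). Read-out is the percentage of mice protected from writhing.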
# [23] = (§4) Neurotoxic dose that causes minimal recognizable neurotoxicity in 50% of animals tested; format: toxicity, organism-based; conditions: mouse, in vivo; read-out: NTD50
# Outline: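 NTD50 in mice is the oral or intraperitoneal dose causing minimal recognizable neurotoxicity in 50% of animals, judged by five end points, including a positional sense test (hind leg lowered over a table edge should be lifted back).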
# [24] = test system: Mus musculus; assay: Percent analgesia in phenylquinone writhing assay at 100 mg/kg; format: functional; outline: as §3
# [25] = test system: Mus musculus; assay: Percent analgesia in phenylquinone writhing assay at 30 mg/kg; format: functional; outline: as §3
# [26] = species: Rattus norvegicus; assay: (§5) Ulcerogenic dose that produced gastric lesions, ulcers and/or hemorrhage in 50% of the animals tested; format: functional, Stomach
# Outline: (§6)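 Ten male Sprague–Dawley rats (ca. 160 g) were fasted 24 h with water available, then dosed po with compound or vehicle. At 4 h they were killed with CO2, and stomachs were opened along the greater curvature. A nonbiased observer scored ulcers, pitting or hemorrhagic spots. UD50 (lesions in 50% of animals) was determined by Litchfield–Wilcoxon.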
# [27] = species: Mus musculus; assay: as §4; format: functional
# Outline: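 Mice dosed orally or intraperitoneally; neurotoxicity scored on five end points, including a positional sense test in which a hind leg lowered over a table edge should be quickly lifted back to a normal position. NTD50 is the dose giving minimal recognizable neurotoxicity in 50% of animals tested.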
# [28] = test system: Mus musculus; assay: Percent analgesia in phenylquinone writhing assay at 10 mg/kg; format: functional; outline: as §3
# [29] = Lethal dose evaluated in NPP assay; format: toxicity, organism-based; conditions: mouse, in vivo
# [30] = test system: Mus musculus; assay: Percent analgesia in phenylquinone writhing assay at 3 mg/kg; format: functional; outline: as §3
# [31] = test system: Mus musculus; assay: Compound was evaluated for the percent reduction of carrageenan induced edema in mice at dose of 0.3 mg/kg; format: functional
# [32] = test system: Mus musculus; assay: Percent analgesia in phenylquinone writhing assay at 0.3 mg/kg; format: functional; outline: as §3
# [33] = test system: Rattus norvegicus; assay: Compound was evaluated in the developed adjuvant arthritis assay at a dose of 0.3 mg/kg for the percent reduction of carrageenan induced edema (LHF) on 23rd day; format: functional; outline: as §2
# [34] = test system: Mus musculus; assay: Compound was evaluated for the percent reduction of carrageenan induced edema in mice at dose of 3.0 mg/kg; format: functional
# [35] = test system: Rattus norvegicus; assay: Compound was evaluated in the developed adjuvant arthritis assay at a dose of 1 mg/kg for the percent reduction of carrageenan induced edema (LHF) on 23rd day; format: functional; outline: as §2
# [36] = test system: Rattus norvegicus; assay: Compound was evaluated in the developed adjuvant arthritis assay at a dose of 0.3 mg/kg for the percent reduction of carrageenan induced edema (LHF) on 22nd day; format: functional; outline: as §2
# [37] = test system: Rattus norvegicus; assay: Compound was evaluated in the developed adjuvant arthritis assay at a dose of 1 mg/kg for the percent reduction of carrageenan induced edema (LHF) on 22nd day; format: functional; outline: as §2
# [38] = test system: Mus musculus; assay: Compound was evaluated for the percent reduction of carrageenan induced edema in mice at dose of 1.0 mg/kg; format: functional
# [39] = test system: Rattus norvegicus; assay: Compound was evaluated in the developed adjuvant arthritis assay at a dose of 1 mg/kg for the percent reduction of carrageenan induced edema (LHF) on 21nd day; format: functional; outline: as §2
# [40] = test system: Mus musculus; assay: Percent analgesia in phenylquinone writhing assay at 1 mg/kg; format: functional; outline: as §3
# [41] = as §5; format: ADME, organism-based, Stomach; conditions: rat, in vivo; read-out: UD50 (the source's name); outline: as §6
structure (smiles),measurement,setting,value
O=S(=O)(C1=C(c2ccccc2)N2CCN=C2S1)c1ccccc1,Reduction,[1],10%
same,Reduction,[2],15%
same,Reduction,[3],6%
CCOC(=O)C1(O)CSC2=NC3CCCCC3N21 (stereo not drawn),Reduction,[4],3%
CC1=C(C(=O)Nc2c(C)cc(C)cc2C)SC2=NCCN21,LD50,[5],60 mg/kg
same,Reduction,[6],11%
CC1=CSC2=NC(C)(C)CN12,LD50,[5],60 mg/kg
same,Reduction,[6],0%
CC1=C(C(=O)Nc2c(C)cc(C)cc2C)SC2=NC(C)CN21 (stereo not drawn),Reduction,[4],24%
same,LD50,[5],400 mg/kg
CC1=C(C(=O)Nc2c(C)cc(C)cc2C)SC2=NC(C)(C)CN21,LD50,[5],60 mg/kg
same,Reduction,[6],3%
CC(C)(C)C1=CSC2=NC3CCCCC3N12 (stereo not drawn),LD50,[5],20 mg/kg
CC1=C(C(=O)N2C(C)CCC2C)SC2=NCCN21 (stereo not drawn),Reduction,[4],20%
same,LD50,[5],240 mg/kg
CC1=CSC2=NC3CCCCC3N12 (cis isomer),Reduction,[7],15%
same,LD50,[5],20 mg/kg
same,Reduction,[8],80%
same,Reduction,[9],57%
CC1=CSC2=NC3CCCCC3N12 (trans isomer),Reduction,[10],10%
same,Reduction,[11],18%
same,Reduction,[12],19%
same,Reduction,[13],2%
same,Reduction,[14],10%
same,LD50,[15],20 mg/kg
same,Reduction,[16],18%
same,Reduction,[17],19%
same,Reduction,[8],100%
same,Reduction,[18],0%
same,Reduction,[9],76%
same,Reduction,[19],2%
CC(=O)Oc1ccccc1C(=O)O [ASPIRIN],ED50,[20],85 mg/kg
same,ED50,[21],70 mg/kg
same,Analgesia,[22],90%
same,TD50,[23],200 mg/kg
same,Analgesia,[24],60%
same,Analgesia,[25],20%
same,UD50,[26],27 mg/kg
CC(C)Cc1ccc(C(C)C(=O)O)cc1 (stereo not drawn) [IBUPROFEN],NTD50,[27],470 mg/kg
same,Analgesia,[28],50%
same,LD50,[29],> 1000 mg/kg
same,Analgesia,[25],90%
same,UD50,[26],60 mg/kg
same,Analgesia,[30],30%
COc1ccc2c(c1)c(CC(=O)O)c(C)n2C(=O)c1ccc(Cl)cc1 [INDOMETHACIN],ED50,[20],1 mg/kg
same,Reduction,[31],11%
same,Analgesia,[32],20%
same,NTD50,[27],110 mg/kg
same,Reduction,[33],13% and 19%
same,Reduction,[34],39%
same,Reduction,[35],29%
same,ED50,[21],1 mg/kg
same,LD50,[29],160 mg/kg
same,Reduction,[36],21%
same,Reduction,[13],25%
same,Reduction,[37],29%
same,Reduction,[38],22%
same,Reduction,[39],21%
same,LD50,[5],160 mg/kg
same,UD50,[26],6 mg/kg
same,Reduction,[18],17%
same,Analgesia,[40],60%
same,Analgesia,[30],70%
same,Reduction,[19],35%
COc1ccc2cc([C@H](C)C(=O)O)ccc2c1 [NAPROXEN],TD50,[23],370 mg/kg
same,UD50,[26],10 mg/kg
CCCCC1C(=O)N(c2ccccc2)N(c2ccccc2)C1=O [PHENYLBUTAZONE],ED50,[20],64 mg/kg
same,NTD50,[27],690 mg/kg
same,ED50,[21],50 mg/kg
same,LD50,[29],> 300 mg/kg
same,UD50,[26],75 mg/kg
Cc1ccc(C(=O)c2ccc(CC(=O)O)n2C)cc1 [TOLMETIN],ED50,[20],22 mg/kg
same,TD50,[41],63 mg/kg
same,NTD50,[27],>1000 mg/kg
same,ED50,[21],20 mg/kg
same,Analgesia,[28],40%
same,Analgesia,[24],80%
same,Analgesia,[25],60%
